Results from ChEMBL document CHEMBL1131270, “Fluorescent probes for adenosine receptors: synthesis and biology of N6-dansylaminoalkyl-substituted NECA derivatives” (Bioorg Med Chem Lett, 1998).

How the values were obtained:
Adenosine receptor A3 = biological target: T1, Adenosine receptor A3 (Rattus norvegicus, UniProt P28647); experiment: Binding affinity for adenosine A3 receptor of rat testis membrane using [3H](R)-PIA
T1 sequence (P28647 whole entry): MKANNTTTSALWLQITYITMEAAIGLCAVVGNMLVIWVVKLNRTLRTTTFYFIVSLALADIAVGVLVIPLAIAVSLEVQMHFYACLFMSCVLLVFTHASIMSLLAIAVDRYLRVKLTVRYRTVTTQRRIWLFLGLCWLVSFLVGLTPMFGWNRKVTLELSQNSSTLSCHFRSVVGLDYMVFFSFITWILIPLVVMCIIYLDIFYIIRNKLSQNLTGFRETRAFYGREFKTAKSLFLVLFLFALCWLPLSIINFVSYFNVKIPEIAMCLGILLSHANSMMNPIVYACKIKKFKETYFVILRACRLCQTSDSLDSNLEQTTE
Outline: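 Rat testis membranes were labelled with [3H]-(R)-PIA for A3 binding, with 150 nM DPCPX present to block A1 receptors. Membrane preparation and assay followed an earlier published method. IC50 values were converted to Ki by Cheng–Prusoff and reported as mean ± S.E. of three experiments.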

Adenosine A2 receptor = Adenosine A2 receptor (Rattus norvegicus, UniProt P29276+P30543); experiment: Binding affinity for adenosine A2 receptor of rat striatal membrane using [3H]CGS-21680
Outline: (§1)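 Competition binding on rat membrane preparations: cerebral cortex for A1 with [3H]-CHA, striatum for A2 with [3H]-CGS 21680. Membrane preparation and assay followed an earlier published method. IC50 values were converted to Ki with the Cheng–Prusoff equation and reported as mean ± S.E. of three experiments.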

Adenosine receptor A1 = biological target: T2, Adenosine receptor A1 (Rattus norvegicus, UniProt P25099); experiment: Binding affinity for adenosine A1 receptor of rat cerebral cortex membrane using [3H]CHA; type: tissue-based; outline: as §1
T2 sequence (P25099 whole entry): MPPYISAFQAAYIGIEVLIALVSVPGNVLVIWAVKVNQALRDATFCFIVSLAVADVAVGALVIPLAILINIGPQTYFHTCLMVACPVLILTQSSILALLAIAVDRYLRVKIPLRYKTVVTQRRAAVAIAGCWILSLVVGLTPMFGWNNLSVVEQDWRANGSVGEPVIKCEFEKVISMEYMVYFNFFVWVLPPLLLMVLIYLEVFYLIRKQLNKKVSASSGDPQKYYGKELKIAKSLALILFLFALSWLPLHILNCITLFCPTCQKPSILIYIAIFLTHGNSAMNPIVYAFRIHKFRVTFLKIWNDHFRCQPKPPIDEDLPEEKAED

`CCNC(=O)[C@H]1OC(n2cnc3c(NCCCCCCNS(=O)(=O)c4cccc5c(N(C)C)cccc45)ncnc32)[C@H](O)[C@@H]1O` (stereo partly drawn) gave a Ki (Adenosine receptor A3) of 3600 nM, a Ki (Adenosine A2 receptor) of 4300 nM and a Ki (Adenosine receptor A1) of 27 nM.
In the case of `CCNC(=O)[C@H]1OC(n2cnc3c(NCCCCCCCCCCNS(=O)(=O)c4cccc5c(N(C)C)cccc45)ncnc32)[C@H](O)[C@@H]1O` (stereo partly drawn), the Ki (Adenosine receptor A3) is reported as 1100 nM, the Ki (Adenosine A2 receptor) is reported as > 10000 nM and the Ki (Adenosine receptor A1) is reported as 234 nM.
`CCNC(=O)[C@H]1OC(n2cnc3c(NCCCNS(=O)(=O)c4cccc5c(N(C)C)cccc45)ncnc32)[C@H](O)[C@@H]1O` (stereo partly drawn) showed a Ki (Adenosine receptor A3) of 1800 nM, a Ki (Adenosine A2 receptor) of 4300 nM and a Ki (Adenosine receptor A1) of 42 nM.
`CCNC(=O)[C@H]1OC(n2cnc3c(NCCCCCCCCNS(=O)(=O)c4cccc5c(N(C)C)cccc45)ncnc32)[C@H](O)[C@@H]1O` (stereo partly drawn) was tested, and the Ki (Adenosine receptor A3) was 252 nM, the Ki (Adenosine A2 receptor) was > 10000 nM and the Ki (Adenosine receptor A1) was 111 nM.
`CCNC(=O)[C@H]1OC(n2cnc3c(NCCCCNS(=O)(=O)c4cccc5c(N(C)C)cccc45)ncnc32)[C@H](O)[C@@H]1O` (stereo partly drawn) showed a Ki (Adenosine receptor A3) of 2000 nM, a Ki (Adenosine A2 receptor) of 9500 nM and a Ki (Adenosine receptor A1) of 70 nM.
`CCNC(=O)[C@H]1OC(n2cnc3c(NCCCCCCCCCCCCNS(=O)(=O)c4cccc5c(N(C)C)cccc45)ncnc32)[C@H](O)[C@@H]1O` (stereo partly drawn) was tested, and the Ki (Adenosine receptor A3) was 2500 nM, the Ki (Adenosine A2 receptor) was > 10000 nM and the Ki (Adenosine receptor A1) was 3400 nM.
